Measurements of several laboratories.
Lines come from different studies, so protocols differ.
Target: Cytoplasmic tyrosine-protein kinase BMX (BMX, Homo sapiens, UniProt P51813)
Sequence (P51813 1-675, as in one of the studies): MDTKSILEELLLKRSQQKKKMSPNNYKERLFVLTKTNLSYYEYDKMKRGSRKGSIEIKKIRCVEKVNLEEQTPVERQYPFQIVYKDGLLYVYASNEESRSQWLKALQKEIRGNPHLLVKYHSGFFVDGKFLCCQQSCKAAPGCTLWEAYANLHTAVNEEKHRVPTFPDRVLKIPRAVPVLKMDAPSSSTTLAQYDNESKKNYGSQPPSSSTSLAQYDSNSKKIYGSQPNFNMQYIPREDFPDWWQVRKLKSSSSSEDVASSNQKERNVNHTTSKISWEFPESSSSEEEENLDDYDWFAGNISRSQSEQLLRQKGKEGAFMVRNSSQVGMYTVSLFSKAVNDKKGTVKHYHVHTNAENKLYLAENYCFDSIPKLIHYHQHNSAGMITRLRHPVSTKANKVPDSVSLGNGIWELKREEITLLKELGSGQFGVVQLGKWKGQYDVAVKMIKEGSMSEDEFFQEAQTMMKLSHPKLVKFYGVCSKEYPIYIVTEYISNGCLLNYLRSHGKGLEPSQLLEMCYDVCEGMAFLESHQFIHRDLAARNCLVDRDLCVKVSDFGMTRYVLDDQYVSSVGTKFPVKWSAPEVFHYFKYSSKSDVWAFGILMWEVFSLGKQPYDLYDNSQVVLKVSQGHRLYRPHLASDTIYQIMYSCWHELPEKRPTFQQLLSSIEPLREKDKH

| SMILES | assay | setting | quantity | result |
| --- | --- | --- | --- | --- |
| O=c1[nH]c2ccccc2n1C1CCN(Cc2ccc(-c3[nH]c4cc5ncnc5cc4nc3-c3ccccc3)cc2)CC1 | cell-free assay | 0.5 µM | remaining signal | 108% |
| Cn1cc(-c2cc(F)cc(N3CCn4c(cc5c4CCCC5)C3=O)c2CO)cc(Nc2ccc(N3CCN(C4COC4)CC3)cn2)c1=O | enzyme activity, inhibitor | 0.1 µM | inhibition | 37% |
| COc1ncccc1-c1cnn2ccc(N3CCN(C(=O)OC(C)C)CC3)nc12 | binding, competition with immobilised ligand | 1 µM | remaining binding | 91% |
| C#Cc1n[nH]c2c(-c3cn([C@@H](C)c4ccccn4)c(=O)[nH]c3=O)cc(F)cc12 | enzyme activity, inhibitor | 0.1 µM | inhibition | -1.6% |
| CCn1cnc2c(Nc3cccc(Cl)c3)nc(N[C@H]3CCCC[C@H]3N)nc21 | enzyme activity, inhibitor | 0.5 µM | remaining activity | 90.7% |
| C#Cc1n[nH]c2c(-c3cn([C@@H](C)c4ccccc4)c(=O)[nH]c3=O)cc(F)cc12 | enzyme activity, inhibitor | 0.1 µM | inhibition | -7.4% |
| Cn1cc(-c2cccc(N3CCc4c(sc5c4CC(C)(C)C5)C3=O)c2CO)cc(Nc2ccncn2)c1=O | enzyme activity, inhibitor | 1 µM | inhibition | 49% |
| N#CC1(c2ccccn2)CCN(Cc2cc(C(=O)O)c(=O)n3ccccc23)CC1 | cell-free assay, competition with immobilised ligand | 1 µM | remaining binding | 88% |
| Nc1ncc(-c2nc(N3CCOCC3)nc(N3CCOCC3)n2)c(C(F)F)n1 | binding, competition with immobilised ligand | 10 µM | remaining binding | 86% |
| Cc1nn(C)cc1-c1nc2c(N3CCN(Cc4ccc(Cl)cc4)CC3)c(Cl)cnc2[nH]1 | binding, competition with immobilised ligand | 1 µM | remaining binding | 100% |
| Cn1cncc1[C@@](O)(COc1ccc(C#N)cc1-c1ccc(OC(F)(F)F)cc1)c1ccc(C#N)cc1 | cell-free assay, competition with immobilised ligand | 1 µM | remaining binding | 64% |
